System: Hepatocyte
Assay: Cytotoxicity against C57BLKS rat Primary hepatocytes assessed as cell viability by measuring cellular protein level at 10 to 300 uM by bicinchoninic acid method
Format: cell-based
How it was run: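 Primary hepatocytes isolated from rat, cultured overnight in DMEM with 10% FBS, then exposed to compounds. Cellular protein per group measured by bicinchoninic acid (BCA) method as a viability control. The same protein values serve to normalize glucose, TG and TC contents. Pathological stimulation where applicable: 1 µM dexamethasone plus 200 µM cAMP, or 25 mM glucose plus 500 nM insulin for 24 h. Means ± SEM, four independent experiments.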

In the case of `CCOC(=O)C(C)(C)Oc1ccc(F)c(/C=C/[N+](=O)[O-])c1`, the Activity is reported as “Non-Toxic”.

Reference: ChEMBL document CHEMBL4311987, “Discovery of novel allosteric site and covalent inhibitors of FBPase with potent hypoglycemic effects” (Eur J Med Chem, 2019)
